Experimental data from different studies.
Protocols differ between the studies behind these lines.
Target: Tyrosine-protein kinase Tec (TEC, Homo sapiens, UniProt P42680)
One construct used (P42680 1-631): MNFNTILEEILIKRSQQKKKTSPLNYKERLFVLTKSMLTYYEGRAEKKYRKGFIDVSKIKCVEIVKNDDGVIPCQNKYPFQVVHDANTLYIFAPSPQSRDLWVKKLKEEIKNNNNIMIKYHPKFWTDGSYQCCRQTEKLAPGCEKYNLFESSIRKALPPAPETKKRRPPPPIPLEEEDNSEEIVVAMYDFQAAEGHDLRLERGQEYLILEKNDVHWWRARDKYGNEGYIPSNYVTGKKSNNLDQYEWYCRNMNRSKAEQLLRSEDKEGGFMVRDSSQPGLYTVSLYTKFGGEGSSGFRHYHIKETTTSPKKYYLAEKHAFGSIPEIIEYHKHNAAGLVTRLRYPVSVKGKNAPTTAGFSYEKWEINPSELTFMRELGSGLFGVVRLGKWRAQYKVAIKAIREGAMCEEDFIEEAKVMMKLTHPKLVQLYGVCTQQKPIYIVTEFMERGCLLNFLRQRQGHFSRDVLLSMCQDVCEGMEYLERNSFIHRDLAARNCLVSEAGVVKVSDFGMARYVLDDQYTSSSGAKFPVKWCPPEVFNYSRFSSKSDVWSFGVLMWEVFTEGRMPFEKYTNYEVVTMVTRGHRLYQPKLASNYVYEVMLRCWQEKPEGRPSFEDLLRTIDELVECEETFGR

Structure (SMILES)	assay	setting	remaining binding [%]
Nc1ncc2c(n1)-c1c([nH]c3ccc(C#CC4CC4)cc13)CCCC2	binding, competition with immobilised ligand	1 µM	100
O=C(O)[C@H]1[C@H](Cn2nnc3ccccc3c2=O)CC[C@@H]1C(=O)c1ccc(OCCC2CCOCC2)cc1	binding, competition with immobilised ligand	1 µM	100
COc1cnc(Nc2cccc(S(N)(=O)=O)c2)nc1N1CCN(c2ccccc2)C(=O)C1	binding, competition with immobilised ligand	1 µM	100
C[C@@H]1CN(c2cc(-c3n[nH]c4ccc(OC5(C)CC5)cc34)ncn2)C[C@H](C)O1	cell-free assay, competition with immobilised ligand	0.1 µM	74
c1cncc(-c2cccc(Nc3nccc(NC4CCCCC4)n3)c2)c1	binding, competition with immobilised ligand	10 µM	94
CN(C)c1nccc(-c2cnc3ncccn23)n1	binding	1 µM	100
CS(=O)(=O)c1cc(C2(NC(=O)c3cncc4c3cnn4-c3ccc(F)cc3)CC2)ccn1	cell-free assay, competition with immobilised ligand	1 µM	99
CC1CCCN1c1nccc(-c2cnn3ncccc23)n1 (stereo not drawn)	binding	1 µM	100
COc1ccc2c(O[C@@H]3C[C@H]4C(=O)N[C@]5(C(=O)O)CC5/C=C\CCCCC[C@H](NC(=O)OC5CCCC5)C(=O)N4C3)cc(-c3csc(NC(=O)C(C)C)n3)nc2c1C (stereo partly drawn)	cell-free assay, competition with immobilised ligand	1 µM	100
Cc1cnc(Nc2ccc(C(=O)N3CCC(N4CCCC4)CC3)cc2)nc1-c1cc2ccccc2s1	binding, competition with immobilised ligand	1 µM	100
CSc1cccnc1N1CCN(Cc2nc3ccccc3[nH]2)CC1	binding, competition with immobilised ligand	1 µM	90
FC(F)(F)Oc1cccc(-c2cnc3ccc(-c4ccncc4)nn23)c1	binding, competition with immobilised ligand	5 µM	99
O=C(c1ccc(Nc2ncc(Cl)c(-c3ccc(Cl)s3)n2)cc1)N1CCC(N2CCCC2)CC1	binding, competition with immobilised ligand	1 µM	100
CN(CCCC(F)(F)F)c1nccc(-c2cnn3ncccc23)n1	binding	1 µM	97
CCS(=O)(=O)c1cc2cc(C[C@@](O)(CC(C)(C)c3ccc(F)cc3C(N)=O)C(F)(F)F)[nH]c2cn1	cell-free assay, competition with immobilised ligand	1 µM	100
COc1ccnn2ncc(-c3ccnc(N(C)C)n3)c12	binding	1 µM	93
O=C(c1ccc(Nc2nccc(-c3cc4ccccc4s3)n2)cc1)N1CCC(N2CCCC2)CC1	binding, competition with immobilised ligand	1 µM	100
N[C@@H]1CCN(c2nccc(-c3cnn4ncccc34)n2)C1	binding	1 µM	95
O=C(Nc1c[nH]nc1C(=O)NC1CCNCC1)c1cc(F)cc(F)c1	binding, competition with immobilised ligand	1 µM	100
CN(C)c1ncc(F)c(-c2cnn3ncccc23)n1	binding	1 µM	100
CCN1CCN(Cc2ccc(C(=O)Nc3ccc(C)c(Oc4ccc5c(c4)CC(=O)N5)c3)cc2C(F)(F)F)CC1	binding, competition with immobilised ligand	1 µM	98
